Reference: PMC4860949 (Bioorganic & medicinal chemistry, 2016)
Values joined by “and” are separate entries in the source; they are usually repeats but may differ in a detail not shown here. Equal entries are not always repeated. “Also recorded” adds a separate entry of the source.

How the values were obtained:
[1] = test system: Dd2 drug-resistant strain of P. falciparum; assay: Antimalarial bioassay: 72 h in vitro parasite growth assay, SYBR Green I; assay type: cell-based, Plasmodium falciparum; conditions: for Antiplasmodial activity (in words): Dd2 drug-resistant strain of P. falciparum; for Concentration at which compound was inactive in antimalarial assay: Dd2 strain, inactive at this (highest tested) dose
Procedure, shortened: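 Ring-stage Dd2 cultures (1% hematocrit, 1% parasitaemia) were grown for 72 h with increasing test compound concentrations at 37 °C in a humidified chamber under low oxygen (5.06% CO2, 4.99% O2, 89.95% N2). Viability was measured by SYBR Green I DNA quantitation. IC50 came from nonlinear regression as the mean of three independent determinations in duplicate, ± S.E.M. Artemisinin served as positive control.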

[2] = test system: HEK293 (Human Embryonic Kidney) cells; assay: In vitro cytotoxicity against HEK293 cells; assay type: cell-based; conditions: 24 h
[3] = test system: 3D7 strain of P. falciparum; conditions: chloroquine-sensitive strain; cited from earlier work

Structure (SMILES) | Antiplasmodial activity (in words) [1] | Concentration at which compound was inactive in antimalarial assay [1] | Concentration up to which no inhibition/toxicity to HEK cells was detected [2] | Antiplasmodial activity (in words) ([1]; listed as Betulinic acid (3)) | Inhibition of 3D7 strain of P. falciparum (in words) [3]
CCCCCC(=O)c1c(O)cc(O)cc1O [Compound 6, 1-(2,4,6-trihydroxyphenyl)-1-hexanone] | inactive | 90 µM and 80 µM | – | – | –
CC(C)=CCCC1=CCC2(C(=O)C(C)(C)C(=O)C(C)(C)C2=O)C(CC(C)C)C1 (racemic) [Compound 2, (±)-2,2,4,4-tetramethyl-11-isobutyl-9-(4-methyl-3-penten-1-yl)-spiro[5.5]undec-8-ene-1,3,5-trione] | moderate antiplasmodial activity | – | 100 µM | – | –
CCCCCC(=O)c1c(O)cc(O)c2c1OC1=C(C(=O)C(C)(C)C(=O)C1(C)C)C2CC(C)C (racemic) [Compound 1, (±)-4,9-dihydro-6,8-dihydroxy-2,2,4,4-tetramethyl-5-hexanoyl-9-isobutyl-1H-xanthene-1,3(2H)-dione] | strong antiplasmodial activity; also recorded: strong antimalarial activity | – | 3.125 µM | – | –
C=C(C)[C@@H]1CC[C@]2(C(=O)O)CC[C@]3(C)[C@H](CC[C@@H]4[C@@]5(C)CC[C@H](O)C(C)(C)[C@@H]5CC[C@]43C)[C@@H]12 [Compound 3, betulinic acid] | – | – | – | moderate inhibitory effect | inhibit
C[C@H]1[C@H](C)CC[C@]2(C(=O)O)CC[C@]3(C)C(=CC[C@@H]4[C@@]5(C)CC[C@H](O)C(C)(C)[C@@H]5CC[C@]43C)[C@H]12 [Compound 5, ursolic acid] | inactive | 40 µM | – | – | –
